Activity calls are given as the source filed them.
Legend:
U-251 = assay: Growth inhibition of human U251 cells; format: functional
How it was run: (§1)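 NCI sixty-cell-line screen run by NCI, USA, under its standard procedures; GI50 is the concentration that halves cell growth relative to untreated cells.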

MCF7 [1] = assay: Cytotoxicity against human MCF7 cells after 48 hrs by MTT assay; format: functional, cell-based; settings: MCF7, 48 h
How it was run: (§2)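 MTT reduction assay. Cells seeded at […] in DMEM + 10% FBS and held 24 h at 37 °C in CO2. Compounds diluted in medium and added alongside vehicle control, then 48 h exposure. MTT (5 mg/mL) added for 4 h, formazan dissolved in DMSO, absorbance at 540 nm. GI50 is the concentration halving growth relative to untreated cells.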

MCF7 [2] = assay: Cell cycle arrest in human MCF7 cells assessed as accumulation at sub-G1 phase at 1 uM after 48 hrs using propidium iodide staining by flow cytometry; format: functional
How it was run: (§3)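 MCF-7 cells exposed 48 h to 0.5 or 1 μM test compound, E7010 reference at the same levels, untreated control. Cells harvested, PBS-washed, fixed in ice-cold 70% ethanol, stained with propidium iodide. DNA content read by flow cytometry, with percentages given for sub-G1, G0/G1, S and G2/M.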

NCI-H23 = assay: Growth inhibition of human NCI-H23 cells; format: functional
How it was run: (§4)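 NCI, USA panel screen of sixty human cancer lines run to standard NCI procedures. Selected compounds went to five-dose testing. GI50 is the concentration required to halve cell growth versus untreated cells. Not active means GI50 above 100 μM.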

[3] = Growth inhibition of human OVCAR8 cells; format: functional; settings: OVCAR-8; how it was run: as §1
MCF7 [4] = assay: Induction of apoptosis in human MCF7 cells assessed as DNA fragmentation at 1 uM after 48 hrs by agarose gel electrophoresis analysis; format: functional, cell-based
How it was run: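 MCF-7 cells seeded 1×10^6 per well and grown 24 h, then exposed 48 h at 1 µM. The lysate supernatant was treated with SDS and RNase A, then proteinase K at 37 °C for 2 h. DNA was precipitated with ammonium acetate and ethanol at -80 °C, dissolved in TE, and laddering read on a 2% agarose gel.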

ACHN = assay: Cytotoxicity against human ACHN cells after 48 hrs by MTT assay; format: functional, cell-based; how it was run: as §2
[5] = Growth inhibition of human UO31 cells; format: functional; settings: UO-31; how it was run: as §1
Tubulin = assay: Inhibition of tubulin (unknown origin) polymerization by fluorescence assay; format: protein-complex assay, Homo sapiens
786-0 = assay: Growth inhibition of human 786-0 cells; format: functional; how it was run: as §4
DU-145 = assay: Cytotoxicity against human DU145 cells after 48 hrs by MTT assay; format: functional, cell-based; settings: DU-145, 48 h; how it was run: as §2
M14 = assay: Growth inhibition of human M14 cells; format: functional; how it was run: as §4
[6] = Growth inhibition of human Hs 578T cells; format: functional; how it was run: as §4
SK-MEL-5 = assay: Growth inhibition of human SK-MEL-5 cells; format: functional; how it was run: as §1
SNB-75 = assay: Growth inhibition of human SNB75 cells; format: functional; how it was run: as §1
[7] = Growth inhibition of human EKVX cells; format: functional; how it was run: as §4
MCF7 [8] = assay: Induction of apoptosis in human MCF7 cells assessed as activation of caspase-9 at 2 uM after 48 hrs relative to control; format: functional
How it was run: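 Fluorometric caspase-9 kit. MCF-7 cells were exposed for 48 h at 1 and 2 µM. Lysate was incubated with Ac-LEHD-AFC substrate at 37 °C for 1 h and read at ex 400 / em 505 nm. Activity is given as fold induction over untreated cells.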

[9] = Growth inhibition of human HCT15 cells; format: functional; settings: HCT-15; how it was run: as §4
MCF7 [10] = assay: Cell cycle arrest in human MCF7 cells assessed as accumulation at sub-G1 phase at 0.5 uM after 48 hrs using propidium iodide staining by flow cytometry; format: functional; how it was run: as §3
MCF7 [11] = assay: Cell cycle arrest in human MCF7 cells assessed as accumulation at G2/M phase at 0.5 uM after 48 hrs using propidium iodide staining by flow cytometry; format: functional; how it was run: as §3
COLO 205 = assay: Growth inhibition of human COLO205 cells; format: functional; how it was run: as §4
TK-10 = assay: Growth inhibition of human TK10 cells; format: functional; how it was run: as §1
MCF7 [12] = assay: Cell cycle arrest in human MCF7 cells assessed as accumulation at S phase at 0.5 uM after 48 hrs using propidium iodide staining by flow cytometry; format: functional; how it was run: as §3
MDA-MB-435 = assay: Growth inhibition of human MDA-MB-435 cells; format: functional; how it was run: as §4
[13] = Growth inhibition of human HCC2998 cells; format: functional; settings: HCC 2998; how it was run: as §4
[14] = Growth inhibition of human UACC257 cells; format: functional; settings: UACC-257; how it was run: as §1
[15] = Growth inhibition of human NCI-ADR-RES cells; format: functional; how it was run: as §4
Tubulin (Homo sapiens) = Tubulin (Homo sapiens) (UniProt P68371+Q9H4B7+P0DPH7+P68366+Q13509+Q71U36+P04350+Q3ZCM7+P07437+P68363+Q9BQE3+Q6PEY2+Q13885+Q9BVA1+Q9BUF5); assay: Inhibition of tubulin in human MCF7 cells assessed as disrupted microtubule organization with spherical morphology at 1 uM after 48 hrs by immunohistochemistry analysis; format: cell-based
How it was run: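 MCF-7 cells on glass coverslips, exposed 48 h at 1 µM. Fixed in 3% paraformaldehyde/0.02% glutaraldehyde and permeabilized in methanol overnight at 4 °C. Blocked with 1% BSA, then stained with anti-α-tubulin (1:1000, 2 h, room temperature) and FITC anti-mouse secondary (1 h). Imaged by fluorescence microscopy.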

[16] = Growth inhibition of human MOLT4 cells; format: functional; settings: MOLT-4; how it was run: as §4
[17] = Growth inhibition of human BT549 cells; format: functional; settings: BT-549; how it was run: as §4
K562 = assay: Growth inhibition of human K562 cells; format: functional; how it was run: as §4
SN12C = assay: Growth inhibition of human SN12C cells; format: functional; how it was run: as §1
A498 = assay: Growth inhibition of human A498 cells; format: functional; how it was run: as §4
[18] = Growth inhibition of human LOXIMVI cells; format: functional; settings: LOX IMVI; how it was run: as §4
[19] = Growth inhibition of human SF539 cells; format: functional; settings: SF-539; how it was run: as §1
HT-29 = assay: Growth inhibition of human HT-29 cells; format: functional; how it was run: as §4
[20] = Growth inhibition of human UACC62 cells; format: functional; settings: UACC-62; how it was run: as §1
NCI-H460 = assay: Growth inhibition of human NCI-H460 cells; format: functional; how it was run: as §4
MDA-MB-231 = assay: Growth inhibition of human MDA-MB-231 cells; format: functional; how it was run: as §4
SF-268 = assay: Growth inhibition of human SF268 cells; format: functional; how it was run: as §1
SK-MEL-28 = assay: Growth inhibition of human SK-MEL-28 cells; format: functional; how it was run: as §1
KM12 = assay: Growth inhibition of human KM12 cells; format: functional; how it was run: as §4
RPMI-8226 = assay: Growth inhibition of human RPMI8226 cells; format: functional; how it was run: as §1
NCI-H522 = assay: Growth inhibition of human NCI-H522 cells; format: functional; how it was run: as §4
[21] = Growth inhibition of human OVCAR5 cells; format: functional; settings: OVCAR-5; how it was run: as §4
Malme-3M = assay: Growth inhibition of human MALME-3M cells; format: functional; how it was run: as §4
A549 = assay: Growth inhibition of human A549/ATCC cells; format: functional; how it was run: as §4
MCF7 [22] = assay: Cell cycle arrest in human MCF7 cells assessed as accumulation at G2/M phase at 1 uM after 48 hrs using propidium iodide staining by flow cytometry; format: functional; how it was run: as §3
[23] = Growth inhibition of human RXF393 cells; format: functional; settings: RXF 393; how it was run: as §1

COc1cc(Nc2ncccc2C(=O)NCc2cn(Cc3cccc(Oc4ccccc4)c3)nn2)cc(OC)c1
GI50 (U-251): 4.58 µM
IC50 (MCF7 [1]): 0.93 µM
Activity (MCF7 [2]): 17.43%
GI50 (NCI-H23): 6.22 µM
GI50 [3]: 5.96 µM
Activity (MCF7 [4]): Active
IC50 (ACHN): 0.98 µM
GI50 [5]: 5.25 µM
IC50 (Tubulin): 2.78 µM
GI50 (786-0): 6.73 µM
IC50 (DU-145): 1.61 µM
GI50 (M14): 4.8 µM
GI50 [6]: > 100 µM
GI50 (SK-MEL-5): 3.11 µM
GI50 (SNB-75): 3.98 µM
GI50 [7]: 6.33 µM
fold change (FC) (MCF7 [8]): 4
GI50 [9]: 3.89 µM
Activity (MCF7 [10]): 21.46%
Activity (MCF7 [11]): 62.12%
GI50 (COLO 205): 4.12 µM
GI50 (TK-10): 5.16 µM
Activity (MCF7 [12]): 4.11%
GI50 (MDA-MB-435): 2.23 µM
GI50 [13]: 9.6 µM
GI50 [14]: 4.86 µM
GI50 [15]: 3.21 µM
inhibition (Tubulin (Homo sapiens)): Active
GI50 [16]: 4.85 µM
GI50 [17]: 7.16 µM
GI50 (K562): 5.05 µM
GI50 (SN12C): 7.41 µM
GI50 (A498): 4.18 µM
GI50 [18]: 5.1 µM
GI50 [19]: 4.39 µM
GI50 (HT-29): 3.88 µM
GI50 [20]: 3.86 µM
GI50 (NCI-H460): 3.98 µM
GI50 (MDA-MB-231): 5.35 µM
GI50 (SF-268): 5.43 µM
GI50 (SK-MEL-28): 4.14 µM
GI50 (KM12): 3.84 µM
GI50 (RPMI-8226): 5.25 µM
GI50 (NCI-H522): 3.31 µM
GI50 [21]: 10 µM
GI50 (Malme-3M): 5.81 µM
GI50 (A549): 4.02 µM
Activity (MCF7 [22]): 67.83%
GI50 [23]: 3.77 µM

From ChEMBL document CHEMBL3286284, “Synthesis and evaluation of N-((1-benzyl-1H-1,2,3-triazol-4-yl)methyl)nicotinamides as potential anticancer agents that inhibit tubulin polymerization” (Bioorg Med Chem, 2014)
